ChEMBL document CHEMBL1136227, “Regulation of gene expression by synthetic dimerizers with novel specificity” (Bioorg Med Chem Lett, 2003)
pEC50, pIC50: −log10 of the molar value.

Tests used:
[1] = target: Peptidyl-prolyl cis-trans isomerase FKBP1A (Homo sapiens, UniProt P62942, F36V); test: Inhibition of binding to Phe36Val (F36V) mutant of FK506 binding protein 12
Procedure, shortened: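 Fluorescence polarization competition assay with F36V-FKBP12, testing monomeric FKBP ligands. IC50 = monomer concentration reducing probe binding by 50%.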

HT-1080 [2] = test: (§1) Compound was induced transcription stably transfected with constructs encoding separate DNA-binding domain and activation domain proteins in HT1080 human fibrosarcoma cells; format: functional, cell-based
Procedure, shortened: (§2)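 HT1080 human fibrosarcoma cells, transiently or stably transfected with separate DNA-binding domain and activation domain fusions, each carrying three tandem F36V-FKBP copies, plus a SEAP reporter responsive to the reconstituted factor. Dimerizer titrated; secreted SEAP measured. EC50 = dimerizer concentration giving 50% of peak SEAP expression; peak level also expressed relative to a reference dimerizer.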

HT-1080 [3] = test: as §1; format: functional; procedure, shortened: as §2
HT-1080 [4] = test: (§3) Compound was induced transcription in transiently transfected with constructs encoding separate DNA-binding domain and activation domain proteins in HT1080 human fibrosarcoma cells; format: functional; procedure, shortened: as §2
HT-1080 [5] = test: as §3; format: functional, cell-based; procedure, shortened: as §2
HT-1080 [6] = test: Compound was induced transcription stably transfected with constructs encoding separate DNA-binding domain and activation domain proteins in HT1080 human fibrosarcoma cells; No induction; format: functional, cell-based; procedure, shortened: as §2
HT-1080 [7] = test: Compound was induced transcription stably transfected with constructs encoding separate DNA-binding domain and activation domain proteins in HT1080 human fibrosarcoma cells;No induction; format: functional, cell-based; procedure, shortened: as §2

Chain of Peptidyl-prolyl cis-trans isomerase FKBP1A (P62942 2-108 F37V limits assumed): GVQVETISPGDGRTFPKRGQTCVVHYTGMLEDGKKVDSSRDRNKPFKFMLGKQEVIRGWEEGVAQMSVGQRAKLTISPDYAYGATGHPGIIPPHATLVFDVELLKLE

Row | Structure (SMILES) | pIC50 [1] | Expression (HT-1080 [4]) [%] | pEC50 (HT-1080 [5]) | further results
1 | COc1ccc(CC[C@@H](OC(=O)[C@@H]2CCCCN2C(=O)[C@@H](C)c2cc(OC)c(OC)c(OC)c2)c2cccc(OCC(=O)O)c2)cc1OC | 8.09 | – | – | –
2 | CCC(CC)NC(=O)N1CCCC[C@H]1C(=O)O[C@H](CCc1ccc(OC)c(OC)c1)c1cccc(OCC(=O)O)c1 | 7.19 | – | – | –
3 | CC[C@H](C(=O)N1CCCC[C@H]1C(=O)O[C@H](CCc1cccnc1)c1cccc(OCC(=O)O)c1)c1cc(OC)c(OC)c(OC)c1 | 7.82 | – | – | –
4 | CCC(CC)NC(=O)N1CCCC[C@H]1C(=O)O[C@H](CCc1ccc(OC)c(OC)c1)c1cccc(OCC(=O)NCCNC(=O)COc2cccc([C@@H](CCc3ccc(OC)c(OC)c3)OC(=O)[C@@H]3CCCCN3C(=O)NC(CC)CC)c2)c1 | – | 138 | 7.96 | pEC50 (HT-1080 [2]): 7.72; Expression (HT-1080 [3]): 106%
5 | CC[C@H](C(=O)N1CCCC[C@H]1C(=O)O[C@H](CCc1cccnc1)c1cccc(OCC(=O)NCCNC(=O)COc2cccc([C@@H](CCc3cccnc3)OC(=O)[C@@H]3CCCCN3C(=O)[C@@H](CC)c3cc(OC)c(OC)c(OC)c3)c2)c1)c1cc(OC)c(OC)c(OC)c1 | – | 29 | 7.09 | EC50 (HT-1080 [6]): No induction
6 | CC[C@H](C(=O)N1CCCC[C@H]1C(=O)O[C@H](CCc1ccccc1)c1cccc(OCC(=O)O)c1)c1cc(OC)c(OC)c(OC)c1 | 8.26 | – | – | –
7 | CCC(C)(C)C(=O)C(=O)N1CCCC[C@H]1C(=O)O[C@H](CCc1ccc(OC)c(OC)c1)c1cccc(OCC(=O)O)c1 | 7.36 | – | – | –
8 | CC[C@H](C(=O)N1CCCC[C@H]1C(=O)O[C@H](CCc1ccc(OC)c(OC)c1)c1cccc(OCC(=O)O)c1)c1ccc2c(c1)OCO2 | 7.59 | – | – | –
9 | CC[C@H](C(=O)N1CCCC[C@H]1C(=O)O[C@H](CCc1ccc(OC)c(OC)c1)c1cccc(OCC(=O)NCCNC(=O)COc2cccc([C@@H](CCc3ccc(OC)c(OC)c3)OC(=O)[C@@H]3CCCCN3C(=O)[C@@H](CC)c3ccccc3)c2)c1)c1ccccc1 | – | 100 | 8.40 | pEC50 (HT-1080 [2]): 8.10; Expression (HT-1080 [3]): 100%
10 | CC[C@H](C(=O)N1CCCC[C@H]1C(=O)O[C@H](CCc1ccc(OC)c(OC)c1)c1cccc(OCC(=O)NCCNC(=O)COc2cccc([C@@H](CCc3ccc(OC)c(OC)c3)OC(=O)[C@@H]3CCCCN3C(=O)[C@@H](CC)c3ccc4c(c3)OCO4)c2)c1)c1ccc2c(c1)OCO2 | – | 105 | 8.22 | pEC50 (HT-1080 [2]): 8.05; Expression (HT-1080 [3]): 53%
11 | CO[C@H]1C[C@@H](C)C/C(C)=C/[C@@H](C/C=C/CC2/C=C(\C)C[C@H](C)C[C@H](OC)[C@H]3O[C@@](O)(C(=O)C(=O)N4CCCCC4C(=O)O[C@H](/C(C)=C/[C@@H]4CC[C@@H](O)[C@H](OC)C4)[C@H](C)[C@@H](O)CC2=O)[C@H](C)C[C@H]3OC)C(=O)C[C@H](O)[C@@H](C)[C@@H](/C(C)=C/[C@@H]2CC[C@@H](O)[C@H](OC)C2)OC(=O)C2CCCCN2C(=O)C(=O)C2O[C@H]1[C@H](OC)C[C@H]2C (some centres undefined) | – | 39 | 6.72 | EC50 (HT-1080 [6]): No induction
12 | COc1ccc(CC[C@@H](OC(=O)[C@@H]2CCCCN2C(=O)[C@@H](C)c2cc(OC)c(OC)c(OC)c2)c2cccc(OCC(=O)NCCNC(=O)COc3cccc([C@@H](CCc4ccc(OC)c(OC)c4)OC(=O)[C@@H]4CCCCN4C(=O)[C@@H](C)c4cc(OC)c(OC)c(OC)c4)c3)c2)cc1OC | – | 89 | 8.40 | EC50 (HT-1080 [7]): No induction
13 | CCC(C)(C)C(=O)C(=O)N1CCCC[C@H]1C(=O)O[C@H](CCc1ccc(OC)c(OC)c1)c1cccc(OCC(=O)NCCNC(=O)COc2cccc([C@@H](CCc3ccc(OC)c(OC)c3)OC(=O)[C@@H]3CCCCN3C(=O)C(=O)C(C)(C)CC)c2)c1 | – | 149 | 6.75 | pEC50 (HT-1080 [2]): 6.53; Expression (HT-1080 [3]): 17%
14 | CC[C@@H]1/C=C(\C)C[C@H](C)C[C@H](OC)[C@H]2OC(C(=O)C(=O)N3CCCCC3C(=O)O[C@H](/C(C)=C/[C@@H]3CC[C@@H](O)[C@H](OC)C3)[C@H](C)[C@@H](O)CC1=O)[C@H](C)C[C@H]2OC (some centres undefined) | 7.92 | – | – | –
15 | COc1ccc(CC[C@@H](OC(=O)[C@@H]2CCCCN2C(=O)Cc2ccccc2)c2cccc(OCC(=O)NCCNC(=O)COc3cccc([C@@H](CCc4ccc(OC)c(OC)c4)OC(=O)[C@@H]4CCCCN4C(=O)Cc4ccccc4)c3)c2)cc1OC | – | 150 | 7.70 | pEC50 (HT-1080 [2]): 8.00; Expression (HT-1080 [3]): 7%
16 | CC[C@H](C(=O)N1CCCC[C@H]1C(=O)O[C@H](CCc1ccccc1)c1cccc(OCC(=O)NCCNC(=O)COc2cccc([C@@H](CCc3ccccc3)OC(=O)[C@@H]3CCCCN3C(=O)[C@@H](CC)c3cc(OC)c(OC)c(OC)c3)c2)c1)c1cc(OC)c(OC)c(OC)c1 | – | 97 | 7.24 | EC50 (HT-1080 [6]): No induction
17 | CC[C@H](C(=O)N1CCCC[C@H]1C(=O)O[C@H](CCc1ccc(OC)c(OC)c1)c1cccc(OCC(=O)O)c1)c1cc(OC)c(OC)c(OC)c1 (stereo in doubt; form 1) | 8.09 | – | – | –
18 | CC[C@H](C(=O)N1CCCC[C@H]1C(=O)O[C@H](CCc1ccc(OC)c(OC)c1)c1cccc(OCC(=O)NCCNC(=O)COc2cccc([C@@H](CCc3ccc(OC)c(OC)c3)OC(=O)[C@@H]3CCCCN3C(=O)[C@@H](CC)c3cc(OC)c(OC)c(OC)c3)c2)c1)c1cc(OC)c(OC)c(OC)c1 (stereo in doubt; form 1) [RIMIDUCID] | – | – | 8.52 | –
19 | CC[C@H](C(=O)N1CCCC[C@H]1C(=O)O[C@H](CCc1ccc(OC)c(OC)c1)c1cccc(OCC(=O)O)c1)c1cc(OC)c(OC)c(OC)c1 (stereo in doubt; form 2) | 8.09 | – | – | –
20 | CC[C@H](C(=O)N1CCCC[C@H]1C(=O)O[C@H](CCc1ccc(OC)c(OC)c1)c1cccc(OCC(=O)NCCNC(=O)COc2cccc([C@@H](CCc3ccc(OC)c(OC)c3)OC(=O)[C@@H]3CCCCN3C(=O)[C@@H](CC)c3cc(OC)c(OC)c(OC)c3)c2)c1)c1cc(OC)c(OC)c(OC)c1 (stereo in doubt; form 2) [RIMIDUCID] | – | 79 | – | EC50 (HT-1080 [6]): No induction
